Assay outcomes: PubChem BioAssay, Johns Hopkins Ion Channel Center
Most compounds without a hit are left out; they make up all but 2.3% or so of the library.
TRPC4 act = TRPC4 (mouse) channel activation. B-score at 10 µM. hit rate 0.49% among 310,000. Q9QUQ5. HEK293 TRPC4beta/mu-opioid, Fluo4 calcium fluorescence; hits give high values;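 active = B-score above 5 SD of library B-scores, and initial fluorescence ratio not above library mean plus 5 SD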;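 also: positive B-score marks a calcium rise read as TRPC4 activation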
Target sequence (Q9QUQ5 whole entry, looked up): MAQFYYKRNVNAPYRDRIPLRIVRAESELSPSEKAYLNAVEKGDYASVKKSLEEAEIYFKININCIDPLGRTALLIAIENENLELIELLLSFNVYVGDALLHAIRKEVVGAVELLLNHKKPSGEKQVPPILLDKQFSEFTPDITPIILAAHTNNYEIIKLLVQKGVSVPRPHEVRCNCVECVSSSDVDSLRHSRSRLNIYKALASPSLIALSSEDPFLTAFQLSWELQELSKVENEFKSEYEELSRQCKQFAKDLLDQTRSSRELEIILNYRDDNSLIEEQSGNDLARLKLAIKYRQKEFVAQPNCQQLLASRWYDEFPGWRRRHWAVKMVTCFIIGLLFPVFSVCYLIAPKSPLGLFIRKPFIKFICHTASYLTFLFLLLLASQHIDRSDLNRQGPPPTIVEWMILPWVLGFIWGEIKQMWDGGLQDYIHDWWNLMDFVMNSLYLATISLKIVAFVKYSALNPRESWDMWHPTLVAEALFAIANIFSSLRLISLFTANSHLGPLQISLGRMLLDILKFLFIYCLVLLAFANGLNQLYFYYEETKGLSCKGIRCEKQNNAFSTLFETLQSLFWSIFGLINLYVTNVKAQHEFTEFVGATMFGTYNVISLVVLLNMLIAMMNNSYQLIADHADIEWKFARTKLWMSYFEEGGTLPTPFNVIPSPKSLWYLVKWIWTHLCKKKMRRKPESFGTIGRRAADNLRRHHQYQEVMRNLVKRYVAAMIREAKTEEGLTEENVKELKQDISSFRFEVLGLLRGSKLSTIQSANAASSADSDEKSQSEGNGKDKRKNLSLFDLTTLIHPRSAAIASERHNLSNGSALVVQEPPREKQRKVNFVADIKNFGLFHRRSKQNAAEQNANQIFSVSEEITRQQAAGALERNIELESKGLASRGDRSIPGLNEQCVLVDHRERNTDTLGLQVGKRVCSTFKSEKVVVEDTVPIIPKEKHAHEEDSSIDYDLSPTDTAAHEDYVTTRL
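system = HEK293 cells stably co-expressing mouse TRPC4beta and mu-opioid receptor | schedule = Fluo4 dye loading 45 min at room temperature, 110 s recording | measure = B-scored integrated calcium fluorescence ratio | signal = Fluo4 calcium-sensitive dye fluorescence, kinetic, 1 Hz baseline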
TRPC6 inh = blocks the mouse TRPC6 cation channel | HEK293-TRPC6, membrane potential dye, ACh-evoked depolarization; hits give low values | B-score at 10 µM | hit rate 1.1% among 310,000;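 active = B-score under library mean minus 3 SD, initial fluorescence not abnormally high, positive integrated signal ratio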;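 also: B-score derived from integrated fluorescence ratio over the kinetic read; more negative B-score means stronger inhibition of depolarization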
TRPC4 potent = allosteric potentiators of mouse TRPC4 channel | B-score at 10 µM | Q9QUQ5 | HEK293 TRPC4beta/mu-opioid, DAMGO EC20, Fluo-4 Ca2+ flux; hits give high values | hit rate 0.42% among 310,000;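 active = B-score of calcium response area above 5 SD of library B-scores, with initial fluorescence ratio within 5 SD of library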;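 also: B-score of integrated fluorescence ratio over time as area under calcium response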
TRPC6 activator = mouse TRPC6 channel activation | B-score at 10 µM | HEK293-TRPC6 membrane potential dye fluorescence; hits give high values | Q61143 | hit rate 0.13% among 310,000;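 active = B-score of the integrated fluorescence ratio above library mean plus 3 SD, and starting fluorescence ratio within library mean plus 5 SD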;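 also: higher score means more depolarization so channel activation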
TRPC4 block = inhibitors of mouse TRPC4 channel | Q9QUQ5 | HEK293 TRPC4beta/mu-opioid, DAMGO-evoked Fluo4 calcium flux; hits give low values | B-score at 10 µM | hit rate 0.39% among 300,000;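 active = B-score over 3 SD under the library average, no early fluorescence shift, positive overall ratio signal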
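System: stable TRPC4beta/mu-opioid receptor HEK293 cells; Dosing: single-point compound dosing; Measured by: Fluo4 Ca2+ flux fluorescence; Read-out basis: per-well B score of integrated baseline-normalized Fluo4 ratio.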
TRPC4 sel inh 2 = second selectivity test of TRPC6 inhibitors: effect on mouse TRPC4; inhibition, % at 10 µM; shares compounds with TRPC6 inh; HEK293 TRPC4/MOR, membrane potential dye fluorescence; channel activated by saturating DAMGO dose; AID 2776; hit rate 42% among 920;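 active = compounds whose fluorescence signal differed from control wells by over 3 SD, either direction, in both duplicate plates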
TRPC4 spec = selectivity of TRPC6 inhibitors: effect on mouse TRPC4. shares compounds with TRPC6 inh. HEK293 TRPC4/mu-opioid, membrane potential fluorescence. activity change, negative = inhibition, % at 10 µM. hit rate 61% among 920. AID 2777;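 active = rise or fall in signal beyond 3 SD of buffer-only wells in both replicate plates, either sign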;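 also: integrated kinetic ratio of fluorescence range over baseline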
HEK293 MPD ctr 2-1 = second counter-screen for TRPC6 inhibitors: parental HEK293 cells; parental HEK293 membrane potential dye fluorescence; maximal acetylcholine challenge after compound addition; signal change vs control, % at 10 µM; shares compounds with TRPC6 inh; hit rate 31% among 920;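 active = membrane potential signal moving either way by over 3 SD of the maximum-effect control, in both duplicate plates, meaning non-specific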
HEK293 MPD ctr-1 = parental HEK293 nonspecific activity of TRPC6 inhibitors; shares compounds with TRPC6 inh; parental HEK293 membrane potential dye fluorescence; membrane potential signal change, % at 10 µM; hit rate 60% among 920; AID 2780;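 active = membrane potential signal shifting up or down by more than 3 SD of buffer-only wells, on both duplicate plates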
HEK293 MPD ctr-2 = parental HEK293 nonspecific activity of TRPC6 modulators; membrane potential dye fluorescence; hit rate 51% among 2,400; membrane potential signal change, % at 10 µM; shares compounds with TRPC6 inh; AID 488924;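 active = membrane potential signal moves up or down beyond 5 SD from buffer-only wells, on both duplicate plates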
HEK293 MPD ctr 2-2 = parental HEK293 nonspecific activity of TRPC6 modulators, second screen. hit rate 14% among 2,400. membrane potential dye fluorescence; after compound, maximal acetylcholine stimulation. shares compounds with TRPC6 inh. inhibition, % at 10 µM;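 active = membrane potential signal drops by more than 5 SD from the mean control signal, in both duplicate plates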;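 also: plate controls were acetylcholine ECmax control wells for no effect and buffer only wells for full effect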
TRPC4 ctr mod = selectivity of TRPC6 modulators against mouse TRPC4 | shares compounds with TRPC6 inh | HEK293 TRPC4/mu-opioid, membrane potential fluorescence | percent change from control (negative = decrease, positive = increase), % at 10 µM | hit rate 69% among 2,400;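 active = membrane potential signal moved up or down beyond 5 SD of buffer control wells, in both duplicate plates, actives on both sides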;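 also: plate controls were assay buffer wells for no effect and DAMGO maximal-effect wells for full effect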
TRPC4/MOR inh 2 = second selectivity test of TRPC6 modulators against mouse TRPC4 | shares compounds with TRPC6 inh | HEK293 TRPC4/mu-opioid, membrane potential dye fluorescence; stimulated with maximal-effect DAMGO | inhibition, % at 10 µM | hit rate 55% among 2,400;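 active = drop in membrane potential signal beyond 5 SD of the control wells in both duplicate plates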;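 also: TRPC4 counter screen for TRPC6 hits run under conditions tuned for TRPC6 not TRPC4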
TRPC6 inh conf = mouse TRPC6 inhibitor confirmation; shares compounds with TRPC6 inh; HEK293-TRPC6, membrane potential dye, ACh-evoked depolarization; inhibition, % at 10 µM; hit rate 43% among 3,300;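 active = fluorescence ratio falls more than 5 SD below the full-stimulation control mean, in both duplicate runs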;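 also: integrated fluorescence ratio of peak minus minimum over baseline after agonist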
TRPC6 act conf = confirmation of mouse TRPC6 activators; AID 488961; activation, % at 10 µM; hit rate 11% among 2,800; shares compounds with TRPC6 inh; HEK293-TRPC6 membrane potential dye fluorescence, FDSS;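 active = ratio signal rise beyond 5 SD above unstimulated control wells' mean, seen in both duplicate runs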;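 also: plate controls were buffer EC0 wells for no effect and acetylcholine ECmax response for full effect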
* hit, by the source's call; i = inactive; nt = no result given.

SMILES | TRPC4 act | TRPC6 inh | TRPC4 potent | TRPC6 activator | TRPC4 block | HEK293 MPD ctr-2 | HEK293 MPD ctr 2-2 | TRPC4 ctr mod | TRPC4/MOR inh 2 | TRPC6 inh conf | TRPC6 act conf | others
COc1cc(C(=O)Nc2ccc(NC(=O)c3ccccc3Cl)nc2)cc(OC)c1OC | i | i | i | i | i | nt | nt | nt | nt | nt | nt
Cc1sc2cc(-c3cccc([N+](=O)[O-])c3)c(-c3cccc([N+](=O)[O-])c3)c[n+]2c1C | i | -6.7* | i | i | i | -332%* | 96%* | -54%* | 66%* | 74%* | i
O=C(CNCc1ccccc1)NC1C2CC3CC(C2)CC1C3 (centres undefined) | i | -5.8* | i | i | i | i | i | 9.0%* | 36%* | 60%* | nt
O=C(Nc1ccccc1C(=O)Nc1nnc(C(F)(F)F)s1)c1ccccc1Cl | i | -6.5* | i | i | i | 121%* | i | 26%* | 54%* | 55%* | nt
COc1ccc(C(CNc2nc(-c3cccnc3)nc3ccccc23)N(C)C)cc1 (centres undefined) | 188* | -7.5* | i | i | i | -277%* | i | -38%* | 90%* | 55%* | i
O=[N+]([O-])c1ccc(Cl)c(-c2ccc(/C=N/n3cnnc3)o2)c1 | i | -7.3* | i | i | i | -154%* | i | -30%* | i | i | i
Cc1nnc(C)c2c(C)n(-c3ccc(Cl)c(N)c3)c(C)c12 | i | i | i | i | i | nt | nt | nt | nt | nt | nt
CSc1nc(N)c(C(=O)Nc2ccc([N+](=O)[O-])cc2)s1 | i | i | i | i | i | nt | nt | nt | nt | nt | nt
CNC(=O)c1cc2cc(OC)ccc2oc1=O | i | i | i | i | i | nt | nt | nt | nt | nt | nt
Cc1nonc1OCCN1CCN(c2ccccc2[N+](=O)[O-])CC1 | i | i | i | i | i | nt | nt | nt | nt | nt | nt
CN(C)C(CNC(=O)CNC(=O)c1ccc2ccccc2c1)c1ccccc1 (centres undefined) | i | i | i | i | i | nt | nt | nt | nt | nt | nt
O=C(O)C1C2C=CC(C2)C1C(=O)Nc1ccc2c(c1)OCCO2 (centres undefined) | i | i | i | i | i | nt | nt | nt | nt | nt | nt
CC(C)(C)NC(=O)C(c1ccc(O)cc1)N(Cc1ccco1)C(=O)CCC(=O)Nc1ccccn1 (centres undefined) | i | i | i | i | i | nt | nt | nt | nt | nt | nt
CCC(C)(C)n1nnnc1C(c1ccc2ncccc2c1)N1CCCCCC1 (centres undefined) | i | -5.1* | i | i | i | i | i | 28%* | 33%* | i | nt
CCCCn1c(NCc2ccc3c(c2)OCO3)nc2ccccc21 | i | -5.2* | i | i | i | i | i | i | 88%* | 40%* | i
O=C(NC1CCN(Cc2ccc3ccccc3c2)CC1)c1ccccc1 | i | i | i | i | i | nt | nt | nt | nt | nt | nt
CCCC(=O)Nc1cc(C)c2c(=O)oc3ccccc3c2n1 | i | i | i | i | i | nt | nt | nt | nt | nt | nt
C=CCOc1ccc(Br)cc1CNC(C)(C)C | i | -6.1* | i | i | i | 214%* | 98%* | 52%* | 100%* | 80%* | nt
CS(=O)(=O)c1ccc(Cl)c(NC(=O)COC(=O)c2cccc(S(=O)(=O)N3CCCCC3)c2)c1 | i | -5.7* | i | i | i | i | i | i | i | i | i
CCOC(=O)Cn1c(=N)n(CCOc2ccc(Br)cc2)c2ccccc21 | i | -7.7* | i | i | i | nt | nt | nt | nt | 55%* | i | TRPC4 sel inh 2=44%*;TRPC4 spec=0.5%*;HEK293 MPD ctr 2-1=i;HEK293 MPD ctr-1=3.0%*
COc1cccc(NC(=S)N(CCCN2CCCC2)Cc2cccn2Cc2ccc(Cl)cc2)c1 | i | -5.3* | i | i | i | i | i | i | 62%* | 48%* | i
N#Cc1cc2c(nc1Cl)CCC2 | i | i | i | i | i | nt | nt | nt | nt | nt | nt
CN1CCN(c2ccc(NC(=O)COc3ccccc3Cl)cc2)CC1 | i | -9.2* | i | i | i | nt | nt | nt | nt | i | i | TRPC4 sel inh 2=58%*;TRPC4 spec=-11%*;HEK293 MPD ctr 2-1=i;HEK293 MPD ctr-1=-186%*
O=C(CCNC(=O)C1CCN(S(=O)(=O)c2ccc(F)cc2)CC1)Nc1nccs1 | i | i | i | i | i | nt | nt | nt | nt | nt | nt
O=C(CCC1CCCCC1)NCCS(=O)(=O)N1CCN(c2ccc(F)cc2)CC1 | i | i | i | i | i | nt | nt | nt | nt | nt | nt
CCCCCNc1nc(NCCCO)c(C#N)c2c1CN(C)CC2 | i | -5.6* | i | i | i | -100%* | i | -27%* | i | i | i
COc1ccc(/C=C/C(=O)Nc2ccccc2C(=O)NCC(c2ccc(OC)cc2)N(C)C)cc1 (centres undefined) | 48* | -6.8* | i | i | -7* | nt | nt | nt | nt | i | i | TRPC4 sel inh 2=12%*;TRPC4 spec=49%*;HEK293 MPD ctr 2-1=i;HEK293 MPD ctr-1=i
COCCN(C(=O)COC(=O)Cc1cccc(OC)c1)c1c(N)n(CC(C)C)c(=O)[nH]c1=O | i | i | i | i | i | nt | nt | nt | nt | nt | nt
